Consider 8 compounds from ChEMBL document CHEMBL1133603, “Synthesis and antimalarial activity of artemisinin derivatives containing an amino group” (2000).

Test [1] deals with Plasmodium berghei. Kind of test: Antimalarial activity against Plasmodium berghei K173 after peroral dose.
Test [2] deals with Plasmodium berghei. The test is described as above. The source holds these as a separate data set.
The subject of test [3] is Monkey. Kind of test: Time of clearance after oral administration on Plasmodium knowlesi in rhesus monkeys (7-day treatment). In kind it is functional, Cercopithecidae. The method in brief: (§1)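 Rhesus monkeys inoculated intravenously on D0 with 2 × 107 P. knowlesi. Compounds given orally once daily D0–D6 (7-day treatment) at 3.16 or 10.0 mg/kg/day, as stated per line. Parasitaemia followed to assess clearance rapidity; cure or recrudescence also recorded.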

Test [4] deals with Monkey. Kind of test: Percent parasitaemia before treatment at a dose of 3.16 mg/kg/day after oral administration on Plasmodium knowlesi in rhesus monkeys (7-day treatment). The format is functional, Cercopithecidae. The method in brief:
as §1

In test [5] the test system is Monkey. Kind of test: Percent parasitaemia before treatment at a dose of 10 mg/kg/day after oral administration on Plasmodium knowlesi in rhesus monkeys (7-day treatment). The format is functional, Cercopithecidae. The method in brief:
as §1

The test system of test [6] is Monkey. Kind of test: Mean time for 50% reduction in parasitaemia at a dose of 3.16 mg/kg/day after oral administration on Plasmodium knowlesi in rhesus monkeys (7-day treatment). In kind it is functional, Cercopithecidae. The method in brief:
as §1

Test [7] has as its system Monkey. Kind of test: Mean time for 90% reduction in parasitaemia at a dose of 3.16 mg/kg/day after oral administration on Plasmodium knowlesi in rhesus monkeys (7-day treatment). In kind it is functional, Cercopithecidae. The method in brief: as §1
Test [8] deals with Monkey. Kind of test: Mean time for 50% reduction in parasitaemia at a dose of 10 mg/kg/day after oral administration on Plasmodium knowlesi in rhesus monkeys (7-day treatment). In kind it is functional, Cercopithecidae. The method in brief:
as §1

The subject of test [9] is Plasmodium berghei. Kind of test: Antimalarial activity against Plasmodium berghei […] after subcutaneous dose. In kind it is functional. The method in brief: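 Mice inoculated intraperitoneally on day 0 with 1.5 × 107 P. berghei K173 parasitized cells. Test agents dissolved or ground in water or peanut oil, given once daily D0–D3 at 0.625, 1.25, 2.5, 5 and 10 mg/kg, orally or subcutaneously. Blood smears taken D4, stained and examined by microscopy.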

The subject of test [10] is Monkey. Kind of test: Mean time for 90% reduction in parasitaemia at a dose of 10 mg/kg/day after oral administration on Plasmodium knowlesi in rhesus monkeys (7-day treatment). In kind it is functional, Cercopithecidae. The method in brief:
as §1

For test [11], the system named is Monkey. Kind of test: Percent parasitaemia before treatment at a dose of 10 mg/kg/day after oral administration on Plasmodium knowlesi in rhesus monkeyss (7-day treatment). In kind it is functional, Cercopithecidae. The method in brief:
as §1

Values joined by “and” are separate entries in the source; they are usually repeats but may differ in a detail not shown here. Equal values may be shown once.

On to `C[C@@H]1CCC2[C@@H](C)[C@@H](OCCN3CCOCC3)O[C@@H]3O[C@@]4(C)CCC1[C@@]23OO4.O=C(O)C(=O)O` (stereo partly specified), for which the SD50 with Plasmodium berghei [1] came out at 1.61 mg/kg/day. The compound further returned an SD90 in the test with Plasmodium berghei [2] of 5.26 mg/kg/day.

In the test with Monkey [3], `C[C@@H]1CCC2[C@@H](C)[C@@H](OCCN(C)C)O[C@@H]3O[C@@]4(C)CCC1[C@@]23OO4.O=C(O)C(=O)O` (stereo partly specified) displayed a Parasite_Clearance_time of 44 h. Moreover, the Parasitemia is listed as 51.5% with Monkey [4] and 42.5% with Monkey [5]. Moreover, the SD50 came to 1.61 mg/kg/day with Plasmodium berghei [1] and 24.57 mg/kg/day with Plasmodium berghei [9]. For the same compound, the Reduction turned out to be 5.29 h with Monkey [6], 12.09 h in the test with Monkey [7], 6.25 h in the test on Monkey [8] and 13.98 h in the test with Monkey [10]. Also, the SD90 with Plasmodium berghei [9] turned out to be 255.83 mg/kg/day; in the test on Plasmodium berghei [2], 4.71 mg/kg/day.

For `C[C@@H]1CCC2[C@@H](C)[C@@H](OCCN3CCOCC3)O[C@@H]3O[C@@]4(C)CCC1[C@@]23OO4.O=C(O)/C=C\C(=O)O` (stereo partly specified), the SD50 in the test with Plasmodium berghei [1] is 1.82 mg/kg/day. Also, the SD90 in the test on Plasmodium berghei [2] turned out to be 7.29 mg/kg/day.

With `C[C@H]1C(OC(=O)CCC(=O)O)O[C@@H]2O[C@@]3(C)CCC4[C@H](C)CCC1[C@]42OO3` (stereo partly specified), the Parasite_Clearance_time in the test on Monkey [3] is 50 h and 54 h. Further, the Parasitemia is reported as 42.7% with Monkey [4] and 35% with Monkey [5]. For the same compound, the SD50 with Plasmodium berghei [1] was 6.33 mg/kg/day. The Reduction in the test with Monkey [6] was found to be 7.84 h; in the test with Monkey [7], 13.3 h; in the test with Monkey [8], 8.21 h; in the test with Monkey [10], 13.74 h. The SD90 with Plasmodium berghei [2] amounted to 23.39 mg/kg/day.

Consider `C[C@@H]1CCC2[C@@H](C)[C@@H](OCCCN3CCOCC3)O[C@@H]3O[C@@]4(C)CCC1[C@@]23OO4.O=C(O)/C=C\C(=O)O` (stereo partly specified), for which the Parasite_Clearance_time with Monkey [3] was 40 h. Besides, the SD50 is 1.82 mg/kg/day in the test with Plasmodium berghei [1] and 5.57 mg/kg/day in the test with Plasmodium berghei [9]. Moreover, the Reduction in the test with Monkey [6] amounted to 5.19 h; with Monkey [7], 11.8 h. Also, the values for the SD90 in the test on Plasmodium berghei [9] and with Plasmodium berghei [2] were 302.49 mg/kg/day and 5.28 mg/kg/day, respectively.

In the test on Plasmodium berghei [1], `C[C@@H]1CCC2[C@@H](C)[C@@H](OCCCN3CCOCC3)O[C@@H]3O[C@@]4(C)CCC1[C@@]23OO4.O=C(O)/C=C/C(=O)O` (stereo partly specified) gave an SD50 of 1.33 mg/kg/day. Also, the SD90 with Plasmodium berghei [2] was 11.19 mg/kg/day.

With `CCN(CC)CCO[C@H]1O[C@@H]2O[C@@]3(C)CCC4[C@H](C)CCC([C@H]1C)[C@]42OO3.O=C(O)C(=O)O` (stereo partly specified), in the test on Monkey [3], the Parasite_Clearance_time is 52 h. The same compound yielded a Reduction with Monkey [6] of 4.5 h. Moreover, the Reduction in the test on Monkey [7] turned out to be 11.38 h. In the test with Plasmodium berghei [9], the SD50 turned out to be 24.57 mg/kg/day and the SD90 came out at 255.83 mg/kg/day.

For `C[C@@H]1CCC2[C@@H](C)[C@@H](OCCNCCO)O[C@@H]3O[C@@]4(C)CCC1[C@@]23OO4.O=C(O)/C=C\C(=O)O` (stereo partly specified), the Parasitemia in the test with Monkey [11] was determined as 74%. The Parasite_Clearance_time in the test with Monkey [3] worked out at 52 h. The values for the SD50 in the test on Plasmodium berghei [1] and in the test with Plasmodium berghei [9] were 1.74 mg/kg/day and 27.66 mg/kg/day, respectively. Further, the Reduction in the test on Monkey [6] amounted to 4.5 h; in the test on Monkey [7], 11.38 h. The SD90 amounted to 165.96 mg/kg/day with Plasmodium berghei [9] and 5.08 mg/kg/day with Plasmodium berghei [2].
